ChEMBL document CHEMBL4602722, “Structural Studies on the Inhibitory Binding Mode of Aromatic Coumarinic Esters to Human Kallikrein-Related Peptidase 7” (J Med Chem, 2020)
Activity calls are given as the source filed them. The calls are words filed in the database; no cut-off is given here.

What was measured:
[1] = molecular target: Kallikrein-7 (Homo sapiens) (UniProt P49862); assay: Covalent binding affinity to of N-terminal SUMO and His6-tagged human KLK7 expressed in Escherichia coli Rosetta (DE3) pLysS assessed as compound binding to His57 of catalytic triad by mass spectrometry
[2] = molecular target: Kallikrein-7 (Homo sapiens) (UniProt P49862); assay: Inhibition of N-terminal SUMO and His6-tagged human KLK7 expressed in Escherichia coli Rosetta (DE3) pLysS assessed as reduction in covalent KLK7-vaspin complex formation using compound pre-treated KLK7 incubated for 60 mins by Coomassie-staining based SDS-PAGE method
Summary of the method: (§1)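 KLK7 was pre-treated with 1 mM compound (10 % DMSO, 37 °C, 30 min) and concentrated on a 5 kDa spin column. It was then mixed with vaspin at a 3:1 molar ratio (3.15 μM KLK7, 1.05 μM vaspin) in 50 mM Tris, 150 mM NaCl, pH 8.0 (elsewhere stated as pH 7.5) at room temperature for up to 60 min. Time-point samples were boiled 5 min in reducing SDS buffer, run on 12 % gels and Coomassie-stained.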

[3] = molecular target: Kallikrein-7 (Homo sapiens) (UniProt P49862); assay: Inhibition of N-terminal SUMO and His6-tagged human KLK7 assessed as reduction in vaspin-N-terminal cleavage using compound pre-treated KLK7 incubated for 60 mins by Coomassie-staining based SDS-PAGE method; summary of the method: as §1
[4] = molecular target: Kallikrein-7 (Homo sapiens) (UniProt P49862); assay: Inhibition of N-terminal SUMO and His6-tagged human KLK7 assessed as protease activity by measuring fluorogenic peptide substrate NFF-3 cleavage (reference value: >400 pmol/(min.ug)
[5] = Stability in 100% DMSO at -20 degC for several months by ESI-MS and 1H NMR spectroscopy; format: physicochemical

Sequence of Kallikrein-7 (Homo sapiens) (P49862 30-253 limits assumed): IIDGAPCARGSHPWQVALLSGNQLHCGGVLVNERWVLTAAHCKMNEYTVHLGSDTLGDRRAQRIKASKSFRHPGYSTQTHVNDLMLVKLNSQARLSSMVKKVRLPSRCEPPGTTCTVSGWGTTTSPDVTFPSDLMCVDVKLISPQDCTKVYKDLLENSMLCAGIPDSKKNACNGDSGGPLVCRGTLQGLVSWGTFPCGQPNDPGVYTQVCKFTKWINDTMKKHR

Activity [1]	inhibition [2]	inhibition [3]	Activity [4] [pmol/min/µg]	Stability [5]	SMILES
Active	Active	inactive	< 0.1	Stable	O=C(Oc1cccc(Br)c1)c1cc2cc(CCl)ccc2oc1=O
–	Active	inactive	< 0.1	–	O=C(Oc1cccc(I)c1)c1cc2cc(CCl)ccc2oc1=O
–	Active	inactive	< 0.1	–	O=C(Oc1cccc(Cl)c1)c1cc2cc(CCl)ccc2oc1=O
